Results reported in ChEMBL document CHEMBL2034880, “Synthesis and biological evaluation of pyrimidine-based dual inhibitors of human epidermal growth factor receptor 1 (HER-1) and HER-2 tyrosine kinases” (J Med Chem, 2012).
Each block holds one molecule with its values, some of them ahead of it.

Columns and labels:
A-431 = assay: Cytotoxicity against human A431 cells overexpressing HER-1 gene after 72 hrs by SRB assay; format: functional, cell-based; settings: A-431, 72 h
How it was run: (§1)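 A431 and SK-Br3 cells grown in DMEM (4.5 g/L glucose, 1.5 g/L sodium bicarbonate) with 10% FBS at 37 °C, humidified 5% CO2. Proliferation/growth inhibition IC50 values are means of three independent experiments, each run in duplicate.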

SK-BR-3 = assay: Cytotoxicity against human SKBR3 cells overexpressing HER-2 gene after 72 hrs by SRB assay; format: functional, cell-based; settings: SK-BR-3, 72 h; how it was run: as §1
[1] = Half life in mouse liver microsomes at 5 uM
[2] = Half life in rat liver microsomes at 5 uM
[3] = Half life in dog liver microsomes at 5 uM
[4] = Half life in human liver microsomes at 5 uM
[5] = Cmax in Sprague-Dawley rat at 5 mg/kg, po; format: ADME, organism-based; design: dose 5 mg/kg, route oral; settings: in vivo
How it was run: (§2)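 Male ICR mice (27 5 g) and male Sprague-Dawley rats (250 10 g), n = 3 per route. Single oral gavage dose (mice 10 mg/kg, rats 5 mg/kg) and tail-vein iv dose (mice 2 mg/kg, rats 1 mg/kg). Compound given as HCl salt in 30% PEG400 and 5% ethanol in distilled water. Jugular blood drawn at set times over at least 24 h into heparin. Plasma level measured by LC/MS/MS after acetonitrile protein precipitation.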

[6] = Half life in ICR mouse at 10 mg/kg, po; format: ADME, organism-based; design: dose 10 mg/kg, route oral; settings: in vivo; how it was run: as §2
[7] = Oral bioavailability in Sprague-Dawley rat at 5 mg/kg; format: ADME, organism-based; settings: in vivo; how it was run: as §2
[8] = Half life in Sprague-Dawley rat at 5 mg/kg, po; format: ADME, organism-based; design: dose 5 mg/kg, route oral; settings: in vivo; how it was run: as §2
[9] = Oral bioavailability in ICR mouse at 10 mg/kg; format: ADME, organism-based; settings: in vivo; how it was run: as §2
[10] = AUC (0 to last) in Sprague-Dawley rat at 5 mg/kg, po; format: ADME, organism-based; design: dose 5 mg/kg, route oral, time 0 - last; settings: plasma; how it was run: as §2
[11] = AUC (0 to last) in ICR mouse at 10 mg/kg, po; format: ADME, organism-based; design: time 0 - last, dose 10 mg/kg, route oral; settings: plasma; how it was run: as §2
[12] = Cmax in ICR mouse at 10 mg/kg, po; format: ADME, organism-based; design: dose 10 mg/kg, route oral; settings: in vivo; how it was run: as §2
[13] = molecular target: Hepatocyte growth factor receptor (Homo sapiens, UniProt P08581); assay: Inhibition of MET at 3 uM
Sequence of Hepatocyte growth factor receptor (P08581 whole entry): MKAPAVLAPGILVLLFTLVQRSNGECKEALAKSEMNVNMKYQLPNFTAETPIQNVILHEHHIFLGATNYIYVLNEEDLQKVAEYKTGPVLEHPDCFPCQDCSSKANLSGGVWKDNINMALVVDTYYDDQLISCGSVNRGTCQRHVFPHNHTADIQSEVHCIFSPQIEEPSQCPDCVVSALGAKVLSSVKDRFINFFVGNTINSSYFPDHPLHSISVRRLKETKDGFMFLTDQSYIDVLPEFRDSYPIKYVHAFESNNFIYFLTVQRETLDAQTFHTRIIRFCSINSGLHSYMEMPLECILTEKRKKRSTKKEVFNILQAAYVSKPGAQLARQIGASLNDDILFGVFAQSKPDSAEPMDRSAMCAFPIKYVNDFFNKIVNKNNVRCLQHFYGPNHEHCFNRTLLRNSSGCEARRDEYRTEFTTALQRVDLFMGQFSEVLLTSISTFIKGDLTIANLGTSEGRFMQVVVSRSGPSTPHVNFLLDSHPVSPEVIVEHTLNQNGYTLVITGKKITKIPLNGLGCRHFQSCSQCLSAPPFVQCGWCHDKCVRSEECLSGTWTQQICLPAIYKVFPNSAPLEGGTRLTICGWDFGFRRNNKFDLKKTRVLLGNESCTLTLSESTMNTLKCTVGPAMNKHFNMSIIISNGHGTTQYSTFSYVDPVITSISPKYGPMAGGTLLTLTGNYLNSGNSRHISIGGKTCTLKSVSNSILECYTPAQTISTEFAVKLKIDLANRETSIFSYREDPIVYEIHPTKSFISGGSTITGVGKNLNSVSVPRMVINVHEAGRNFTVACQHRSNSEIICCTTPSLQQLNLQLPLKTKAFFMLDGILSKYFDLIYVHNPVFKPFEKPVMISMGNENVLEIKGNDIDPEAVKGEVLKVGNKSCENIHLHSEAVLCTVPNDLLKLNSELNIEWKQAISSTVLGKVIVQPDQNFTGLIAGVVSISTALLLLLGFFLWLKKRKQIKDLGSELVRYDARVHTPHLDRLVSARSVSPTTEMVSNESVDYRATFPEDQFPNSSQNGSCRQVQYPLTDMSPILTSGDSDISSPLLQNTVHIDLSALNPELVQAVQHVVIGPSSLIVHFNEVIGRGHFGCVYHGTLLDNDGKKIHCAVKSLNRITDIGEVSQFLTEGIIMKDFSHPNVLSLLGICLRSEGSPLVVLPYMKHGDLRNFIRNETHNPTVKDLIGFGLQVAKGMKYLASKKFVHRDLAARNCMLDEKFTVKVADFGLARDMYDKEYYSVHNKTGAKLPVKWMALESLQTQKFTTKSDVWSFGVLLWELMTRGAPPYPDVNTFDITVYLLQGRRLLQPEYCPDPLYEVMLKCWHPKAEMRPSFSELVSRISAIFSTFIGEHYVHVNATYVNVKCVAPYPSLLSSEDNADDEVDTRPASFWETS

[14] = molecular target: Cyclin-dependent kinase 1/cyclin B1 (Homo sapiens) (UniProt P06493+P14635); settings: 3 uM
[15] = molecular target: Insulin-like growth factor 1 receptor (Homo sapiens, UniProt P08069); settings: 3 uM
[16] = molecular target: Mast/stem cell growth factor receptor Kit (Homo sapiens, UniProt P10721); settings: 3 uM
[17] = molecular target: T1, Receptor tyrosine-protein kinase erbB-2 (Homo sapiens, UniProt P04626); settings: SK-BR-3, 1 uM
T1 sequence (P04626 whole entry): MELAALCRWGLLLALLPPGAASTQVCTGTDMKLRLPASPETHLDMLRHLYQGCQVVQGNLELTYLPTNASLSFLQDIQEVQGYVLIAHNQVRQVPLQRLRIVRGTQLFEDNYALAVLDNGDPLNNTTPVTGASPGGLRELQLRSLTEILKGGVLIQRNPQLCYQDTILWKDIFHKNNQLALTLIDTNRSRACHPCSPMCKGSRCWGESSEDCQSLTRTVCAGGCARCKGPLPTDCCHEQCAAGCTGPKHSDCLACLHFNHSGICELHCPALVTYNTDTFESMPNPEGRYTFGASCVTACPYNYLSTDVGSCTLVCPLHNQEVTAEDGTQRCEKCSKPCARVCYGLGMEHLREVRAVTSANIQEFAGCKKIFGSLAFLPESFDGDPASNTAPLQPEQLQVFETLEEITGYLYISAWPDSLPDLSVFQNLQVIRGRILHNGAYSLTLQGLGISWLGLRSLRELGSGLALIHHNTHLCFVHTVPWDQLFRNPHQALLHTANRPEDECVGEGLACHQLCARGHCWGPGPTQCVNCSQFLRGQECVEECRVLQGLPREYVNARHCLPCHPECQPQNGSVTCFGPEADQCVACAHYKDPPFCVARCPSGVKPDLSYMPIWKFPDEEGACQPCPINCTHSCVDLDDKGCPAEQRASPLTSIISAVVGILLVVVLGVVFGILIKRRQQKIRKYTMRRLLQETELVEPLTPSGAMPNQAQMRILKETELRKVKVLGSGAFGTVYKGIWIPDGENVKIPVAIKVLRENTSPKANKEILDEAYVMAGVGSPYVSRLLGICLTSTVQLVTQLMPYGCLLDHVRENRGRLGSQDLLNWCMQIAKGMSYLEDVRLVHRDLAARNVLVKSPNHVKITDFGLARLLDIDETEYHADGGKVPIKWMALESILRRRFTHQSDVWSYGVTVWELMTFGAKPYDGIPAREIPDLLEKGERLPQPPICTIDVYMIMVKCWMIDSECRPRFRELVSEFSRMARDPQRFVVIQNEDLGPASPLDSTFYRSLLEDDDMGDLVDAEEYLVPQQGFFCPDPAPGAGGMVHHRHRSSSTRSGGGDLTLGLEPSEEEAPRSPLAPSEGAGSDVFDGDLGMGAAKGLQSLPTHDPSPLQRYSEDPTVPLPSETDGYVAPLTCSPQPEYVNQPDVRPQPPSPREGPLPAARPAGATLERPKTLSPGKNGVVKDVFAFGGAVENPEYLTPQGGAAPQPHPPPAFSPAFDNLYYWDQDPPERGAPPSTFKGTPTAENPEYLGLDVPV

[18] = molecular target: Aurora kinase A (Homo sapiens) (UniProt O14965); assay: Inhibition of Aurora A at 3 uM
[19] = molecular target: 5'-AMP-activated protein kinase catalytic subunit alpha-1 (Homo sapiens, UniProt Q13131); settings: 3 uM
[20] = molecular target: Tyrosine-protein kinase ABL1 (Homo sapiens, UniProt P00519); assay: Inhibition of Abl at 3 uM
[21] = molecular target: Tyrosine-protein kinase Blk (Homo sapiens) (UniProt P51451); assay: Inhibition of Blk at 3 uM
Sequence of Tyrosine-protein kinase Blk (Homo sapiens) (P51451 2-505 limits assumed): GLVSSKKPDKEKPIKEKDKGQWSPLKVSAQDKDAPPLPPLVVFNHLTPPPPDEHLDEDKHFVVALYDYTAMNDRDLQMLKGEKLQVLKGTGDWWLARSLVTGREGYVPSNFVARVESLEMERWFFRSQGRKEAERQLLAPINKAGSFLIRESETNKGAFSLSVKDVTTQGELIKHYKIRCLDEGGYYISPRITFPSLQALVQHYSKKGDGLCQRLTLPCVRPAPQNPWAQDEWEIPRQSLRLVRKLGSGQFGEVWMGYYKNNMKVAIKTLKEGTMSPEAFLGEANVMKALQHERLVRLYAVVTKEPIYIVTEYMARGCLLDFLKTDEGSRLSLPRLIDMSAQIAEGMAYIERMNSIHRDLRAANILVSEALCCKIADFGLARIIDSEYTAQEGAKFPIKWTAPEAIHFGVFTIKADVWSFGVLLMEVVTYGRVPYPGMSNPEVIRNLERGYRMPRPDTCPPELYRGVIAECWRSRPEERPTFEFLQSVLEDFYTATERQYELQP

[22] = molecular target: Tyrosine-protein kinase JAK2 (Homo sapiens, UniProt O60674); settings: 3 uM
[23] = molecular target: Serine/threonine-protein kinase STK11 (Homo sapiens) (UniProt Q15831); settings: 3 uM
[24] = molecular target: Platelet-derived growth factor receptor beta (Homo sapiens, UniProt P09619); settings: 3 uM
Insulin receptor = Insulin receptor (Homo sapiens, UniProt P06213); settings: 3 uM
Sequence of Insulin receptor (P06213 28-758 limits assumed): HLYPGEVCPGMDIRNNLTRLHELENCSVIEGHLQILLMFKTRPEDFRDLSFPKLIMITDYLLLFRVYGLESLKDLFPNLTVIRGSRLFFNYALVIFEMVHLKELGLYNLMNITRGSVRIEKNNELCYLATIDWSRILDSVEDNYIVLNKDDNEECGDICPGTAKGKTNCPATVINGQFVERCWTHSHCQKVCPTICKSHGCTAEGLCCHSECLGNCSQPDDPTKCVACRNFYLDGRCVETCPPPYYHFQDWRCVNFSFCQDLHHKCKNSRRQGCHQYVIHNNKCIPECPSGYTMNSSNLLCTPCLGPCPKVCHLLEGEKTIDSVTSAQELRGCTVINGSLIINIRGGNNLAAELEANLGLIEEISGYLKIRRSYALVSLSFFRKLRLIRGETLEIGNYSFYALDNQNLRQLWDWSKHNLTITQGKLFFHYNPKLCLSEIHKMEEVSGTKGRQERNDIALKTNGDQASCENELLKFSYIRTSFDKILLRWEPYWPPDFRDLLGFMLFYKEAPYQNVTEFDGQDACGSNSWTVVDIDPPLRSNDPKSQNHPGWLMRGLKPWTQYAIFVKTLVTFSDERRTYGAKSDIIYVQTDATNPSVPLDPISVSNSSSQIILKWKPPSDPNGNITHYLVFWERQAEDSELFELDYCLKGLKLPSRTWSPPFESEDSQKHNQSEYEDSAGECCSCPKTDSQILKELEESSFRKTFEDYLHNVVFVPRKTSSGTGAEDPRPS
Sequence of Insulin receptor (P06213 763-1382 limits assumed): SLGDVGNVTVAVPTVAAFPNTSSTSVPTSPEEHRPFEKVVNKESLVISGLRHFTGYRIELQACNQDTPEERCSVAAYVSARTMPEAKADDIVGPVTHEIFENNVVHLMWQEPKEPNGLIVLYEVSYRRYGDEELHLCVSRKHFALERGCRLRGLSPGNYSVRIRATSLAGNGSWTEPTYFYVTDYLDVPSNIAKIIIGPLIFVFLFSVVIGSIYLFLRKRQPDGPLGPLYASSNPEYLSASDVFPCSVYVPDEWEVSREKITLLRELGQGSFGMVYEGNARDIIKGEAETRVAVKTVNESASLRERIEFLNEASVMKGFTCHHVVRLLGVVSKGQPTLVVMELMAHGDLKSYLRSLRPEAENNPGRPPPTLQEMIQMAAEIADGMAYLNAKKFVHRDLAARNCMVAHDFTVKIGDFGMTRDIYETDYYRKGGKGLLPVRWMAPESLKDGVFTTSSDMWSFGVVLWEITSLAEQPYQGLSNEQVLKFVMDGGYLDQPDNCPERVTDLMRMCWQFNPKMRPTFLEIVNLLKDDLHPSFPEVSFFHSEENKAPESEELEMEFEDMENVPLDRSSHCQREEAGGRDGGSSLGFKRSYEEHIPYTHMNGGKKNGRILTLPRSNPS

[25] = molecular target: Fibroblast growth factor receptor 1 (Homo sapiens, UniProt P11362); settings: 3 uM
[26] = molecular target: Vascular endothelial growth factor receptor 1 (Homo sapiens, UniProt P17948); assay: Inhibition of Flt1 at 3 uM
[27] = molecular target: Receptor-type tyrosine-protein kinase FLT3 (Homo sapiens) (UniProt P36888); settings: 3 uM
[28] = molecular target: T1, Receptor tyrosine-protein kinase erbB-2; settings: SK-BR-3, 1 uM; remark: listed apart in the source
[29] = molecular target: Tyrosine-protein kinase SYK (Homo sapiens, UniProt P43405); assay: Inhibition of Syk at 3 uM
Focal adhesion kinase 1 = Focal adhesion kinase 1 (Homo sapiens, UniProt Q05397); settings: 3 uM
[30] = molecular target: Dual specificity mitogen-activated protein kinase kinase 1 (Homo sapiens, UniProt Q02750); settings: 3 uM
Sequence of Dual specificity mitogen-activated protein kinase kinase 1 (Q02750 whole entry): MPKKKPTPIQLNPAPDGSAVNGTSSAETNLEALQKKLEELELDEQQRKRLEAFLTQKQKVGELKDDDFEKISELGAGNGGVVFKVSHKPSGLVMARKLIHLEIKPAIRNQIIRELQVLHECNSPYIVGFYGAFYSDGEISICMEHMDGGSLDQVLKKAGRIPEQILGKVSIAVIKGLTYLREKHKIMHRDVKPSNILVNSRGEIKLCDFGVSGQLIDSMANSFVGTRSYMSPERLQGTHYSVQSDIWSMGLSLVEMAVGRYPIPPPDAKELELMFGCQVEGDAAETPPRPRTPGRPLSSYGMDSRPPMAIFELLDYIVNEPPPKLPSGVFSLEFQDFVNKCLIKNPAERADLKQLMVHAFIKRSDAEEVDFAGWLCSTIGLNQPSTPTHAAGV

[31] = molecular target: Platelet-derived growth factor receptor alpha (Homo sapiens, UniProt P16234); settings: 3 uM
[32] = molecular target: Serine/threonine-protein kinase pim-1 (Homo sapiens, UniProt P11309); settings: 3 uM

Compound: C=CC(=O)NCc1coc(-c2c(N)ncnc2Nc2ccc(Oc3cccc(Cl)c3Cl)c(Cl)c2)n1
- IC50 (A-431): 0.113 µM
- IC50 (SK-BR-3): 0.0182 µM

- half-life at 5 µM ([1]; microsomes): > 100 min
- half-life at 5 µM ([2]; microsomes): > 100 min
- half-life at 5 µM ([3]; microsomes): > 100 min
- half-life at 5 µM ([4]; microsomes): > 100 min
Compound: C=CC(=O)NCc1coc(-c2c(N)ncnc2Nc2ccc(Oc3cc(C(F)(F)F)nn3C)c(Cl)c2)n1
- IC50 (A-431): 0.065 µM
- IC50 (SK-BR-3): 0.0033 µM

Compound: C=CC(=O)NCC#Cc1cncnc1Nc1ccc(OCc2ccccn2)c(Cl)c1
- IC50 (A-431): > 1 µM
- IC50 (SK-BR-3): > 1 µM

- half-life at 5 µM ([1]; liver microsomes): 74 min
- half-life at 5 µM ([2]; liver microsomes): > 100 min
- half-life at 5 µM ([3]; liver microsomes): > 100 min
- half-life at 5 µM ([4]; liver microsomes): > 100 min
Compound: C=CC(=O)NCc1coc(-c2c(N)ncnc2Nc2ccc(Cl)c(Cl)c2F)n1
- IC50 (A-431): 0.282 µM
- IC50 (SK-BR-3): 0.0926 µM

- half-life at 5 µM ([1]; liver microsomes): > 100 min
- half-life at 5 µM ([2]; liver microsomes): 66 min
- half-life at 5 µM ([3]; liver microsomes): > 100 min
- half-life at 5 µM ([4]; liver microsomes): > 100 min
Compound: C=CC(=O)NCc1coc(-c2c(N)ncnc2Nc2ccc(Oc3ccc(F)cc3)c(Cl)c2)n1
- IC50 (A-431): 0.039 µM
- IC50 (SK-BR-3): 0.006 µM

- half-life at 5 µM ([1]; liver microsomes): 18 min
- half-life at 5 µM ([2]; liver microsomes): 9 min
- half-life at 5 µM ([3]; liver microsomes): 39 min
- half-life at 5 µM ([4]; liver microsomes): 15 min
Compound: C=CC(=O)NCc1coc(-c2c(N)ncnc2Nc2ccc(Oc3cccnc3)c(Cl)c2)n1
- IC50 (A-431): 0.068 µM
- IC50 (SK-BR-3): 0.0024 µM

- half-life at 5 µM ([2]; liver microsomes): 29 min
- half-life at 5 µM ([3]; liver microsomes): > 100 min
- half-life at 5 µM ([4]; liver microsomes): 45 min
Compound: C=CC(=O)NCc1coc(-c2c(N)ncnc2Nc2ccc(OCc3cccc(F)c3)c(Cl)c2)n1
- IC50 (A-431): 0.059 µM
- IC50 (SK-BR-3): 0.0039 µM

- Cmax [5]: 0.189 µg/mL
- half-life [6]: 1660 min
- bioavailability [7]: 21.9%
- half-life [8]: 194 min
- bioavailability [9]: 21.6%
- AUC(0-t) [10]: 0.44 µg·h/mL
- AUC(0-t) [11]: 0.455 µg·h/mL
- Cmax [12]: 0.283 µg/mL
Compound: C=CC(=O)NCc1coc(-c2c(N)ncnc2Nc2ccc(OCc3ccccn3)c(Cl)c2)n1.Cl

Compound: C=CC(=O)NCc1coc(-c2cncnc2Nc2ccc(OCc3ccccn3)c(Cl)c2)n1
- IC50 (A-431): 0.105 µM
- IC50 (SK-BR-3): 0.0097 µM

- half-life at 5 µM ([1]; liver microsomes): 15 min
- half-life at 5 µM ([2]; liver microsomes): 16 min
- half-life at 5 µM ([3]; liver microsomes): 24 min
- half-life at 5 µM ([4]; liver microsomes): 39 min
Compound: C=CC(=O)NCc1coc(-c2c(N)ncnc2Nc2ccc(Oc3ccccn3)c(Cl)c2)n1
- IC50 (A-431): 0.036 µM
- IC50 (SK-BR-3): 0.0017 µM

- half-life at 5 µM ([1]; liver microsomes): 48 min
- half-life at 5 µM ([2]; liver microsomes): 59 min
- half-life at 5 µM ([3]; liver microsomes): > 100 min
- half-life at 5 µM ([4]; liver microsomes): > 100 min
Compound: C=CC(=O)NCc1coc(-c2c(N)ncnc2Nc2ccc(Oc3ccccc3)c(Cl)c2)n1
- IC50 (A-431): 0.06 µM
- IC50 (SK-BR-3): 0.0031 µM

Compound: C=CC(=O)NCc1cc(-c2cncnc2Nc2ccc(OCc3ccccn3)c(Cl)c2)on1
- IC50 (A-431): 0.0022 µM
- IC50 (SK-BR-3): 0.122 µM

- half-life at 5 µM ([1]; liver microsomes): 9 min
- half-life at 5 µM ([2]; liver microsomes): 16 min
- half-life at 5 µM ([3]; liver microsomes): 44 min
- half-life at 5 µM ([4]; liver microsomes): 27 min
Compound: C=CC(=O)NCc1coc(-c2c(N)ncnc2Nc2ccc(OCc3ccccn3)c(F)c2)n1
- IC50 (A-431): 0.063 µM
- IC50 (SK-BR-3): 0.0061 µM

- half-life at 5 µM ([1]; microsomes): 39 min
- half-life at 5 µM ([2]; microsomes): 25 min
- half-life at 5 µM ([3]; microsomes): 51 min
- half-life at 5 µM ([4]; microsomes): > 100 min
Compound: C=CC(=O)NCc1coc(-c2c(N)ncnc2Nc2ccc(Oc3ccnn3C)c(Cl)c2)n1
- IC50 (A-431): 0.066 µM
- IC50 (SK-BR-3): 0.004 µM

- half-life at 5 µM ([1]; microsomes): 43 min
- half-life at 5 µM ([2]; microsomes): 17 min
- half-life at 5 µM ([3]; microsomes): 41 min
- half-life at 5 µM ([4]; microsomes): 39 min
Compound: C=CC(=O)NCc1coc(-c2c(N)ncnc2Nc2ccc(Oc3ccc(C)nc3)c(C)c2)n1
- IC50 (A-431): 0.064 µM
- IC50 (SK-BR-3): 0.0011 µM

- half-life at 5 µM ([1]; liver microsomes): > 100 min
- half-life at 5 µM ([2]; liver microsomes): 54 min
- half-life at 5 µM ([3]; liver microsomes): > 100 min
- half-life at 5 µM ([4]; liver microsomes): > 100 min
Compound: C=CC(=O)NCc1coc(-c2c(N)ncnc2Nc2ccc(Oc3cccc(F)c3)c(Cl)c2)n1
- IC50 (A-431): 0.075 µM
- IC50 (SK-BR-3): 0.0005 µM

Compound: C=CC(=O)NCc1coc(-c2c(N)ncnc2Nc2ccc(Oc3ccc(Cl)cc3Cl)c(Cl)c2)n1
- IC50 (A-431): 0.105 µM
- IC50 (SK-BR-3): 0.0065 µM

- half-life at 5 µM ([1]; liver microsomes): 57 min
- half-life at 5 µM ([2]; liver microsomes): 51 min
- half-life at 5 µM ([3]; liver microsomes): > 100 min
- half-life at 5 µM ([4]; liver microsomes): 96 min
Compound: C=CC(=O)NCc1coc(-c2c(N)ncnc2Nc2ccc(Oc3cc(Cl)ccc3Cl)c(Cl)c2)n1
- IC50 (A-431): 0.184 µM
- IC50 (SK-BR-3): 0.0019 µM

- half-life at 5 µM ([1]; liver microsomes): 9 min
- half-life at 5 µM ([2]; liver microsomes): 24 min
- half-life at 5 µM ([3]; liver microsomes): 9 min
- half-life at 5 µM ([4]; liver microsomes): 16 min
Compound: C=CC(=O)NCc1coc(-c2c(N)ncnc2Nc2ccc(F)c(Cl)c2)n1
- IC50 (A-431): 0.052 µM
- IC50 (SK-BR-3): 0.0341 µM

Compound: C=CC(=O)NCc1coc(-c2c(N)ncnc2Nc2ccc(Oc3ccccc3F)c(Cl)c2)n1
- IC50 (A-431): 0.029 µM
- IC50 (SK-BR-3): 0.0047 µM

Compound: C=CC(=O)NCCNC(=O)c1c(N)ncnc1Nc1ccc(OCc2ccccn2)c(Cl)c1
- IC50 (A-431): > 1 µM
- IC50 (SK-BR-3): > 1 µM

- inhibition [13]: 13%
- inhibition [14]: 0%
- inhibition [15]: 0%
- inhibition [16]: 0%
- inhibition [17]: 87.5%
- inhibition [18]: 42%
- inhibition [19]: 0%
- inhibition [20]: 15%
- inhibition [21]: 77%
- inhibition [22]: 0%
- inhibition [23]: 0%
- inhibition [24]: 0%
- inhibition (Insulin receptor): 0%
- inhibition [25]: 0%
- inhibition [26]: 15%
- inhibition [27]: 0%
- inhibition [28]: 68.2%
- inhibition [29]: 15%
- inhibition (Focal adhesion kinase 1): 0%
- inhibition [30]: 14%
- inhibition [31]: 0%
- inhibition [32]: 2%
Compound: C=CC(=O)NCc1coc(-c2c(N)ncnc2Nc2ccc(OCc3ccccn3)c(Cl)c2)n1

Compound: C=CC(=O)Nc1cccc(-c2cncnc2Nc2ccc(OCc3ccccn3)c(Cl)c2)c1
- IC50 (A-431): 0.593 µM
- IC50 (SK-BR-3): 0.0061 µM

Compound: C=CC(=O)NCc1coc(-c2c(N)ncnc2Nc2ccc(Oc3ccc(C)nc3)c(Cl)c2)n1
- IC50 (A-431): 0.068 µM
- IC50 (SK-BR-3): 0.0061 µM
